High-throughput results (PubChem BioAssay)
Hits are enriched below; roughly 1.5% of the tested compounds scored in any of these assays.
APJ ag = agonists of human apelin receptor APJ, primary screen, CHO-K1 cells, PathHunter beta-arrestin, luminescence | AID 2520, 2010 | 330,000 compounds, 0.11% hits | P35414 | activation, % at 20 µM | 0% DMSO wells, 100% apelin;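 active = activation more than six SD over the plate average, tested at 20 µM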
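Test system – PathHunter CHO-K1 APJ (AGTRL-1) beta-arrestin reporter cells · Input – 1000 cells/well · Compound – single test compound dose, 20 µM final, 1% DMSO · Times – compound stimulation 90 min at 25 °C, detection 60 min · Technique – beta-gal luminescence · Read-out basis – APJ–arrestin association signal · Control set – negative DMSO alone, positive Apelin-13 at 10 nM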
APJ antag = antagonists of human apelin receptor APJ, primary screen, CHO-K1 cells, beta-arrestin complementation, luminescence | P35414 | inhibition, % at 20 µM | AID 2521, 2010 | 330,000 compounds, 0.32% hits;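 active = inhibition above about 40% at 20 µM, limit read from the data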;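 note: cells challenged with 10 nM apelin-13 agonist together with compound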
CCR6 antagonist = CCR6 receptor antagonists, primary screen, cell-based, CHO-K1, luminescence, beta-arrestin, uHTS | inhibition, % at 20 µM | AID 493098, 2011 | 340,000 compounds, 0.49% hits | CHO-K1 CCR6 PathHunter beta-arrestin, CCL20-stimulated;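 active = compounds whose inhibition of the agonist-driven luminescence signal at 20 µM reaches about 50%, limit read from the data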;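 note: cells stimulated with CCL20 at 14 nM final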
Target sequence (P51684 whole entry, looked up): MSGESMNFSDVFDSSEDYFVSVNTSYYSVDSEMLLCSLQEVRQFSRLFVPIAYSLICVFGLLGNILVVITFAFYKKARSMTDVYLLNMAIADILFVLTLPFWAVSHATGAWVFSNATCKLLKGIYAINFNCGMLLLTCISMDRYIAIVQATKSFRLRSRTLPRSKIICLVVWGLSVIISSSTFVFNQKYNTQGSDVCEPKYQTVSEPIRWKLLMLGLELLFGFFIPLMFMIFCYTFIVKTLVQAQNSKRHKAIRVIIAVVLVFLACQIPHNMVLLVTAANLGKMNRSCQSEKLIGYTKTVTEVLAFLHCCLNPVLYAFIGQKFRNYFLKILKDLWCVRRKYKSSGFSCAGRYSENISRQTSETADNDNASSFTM
CXCR6 block = CXCR6 receptor inhibitors, primary screen, cell-based, beta-arrestin, luminescence, CHO-K1 PathHunter, 1536-well; inhibition, % at 20 µM; 360,000 compounds, 0.36% hits; C-X-C chemokine receptor type 6 (Homo sapiens), O00574; in the data active = inhibition above about 34%, passing the limit was not always enough;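 note: antagonist mode with CXCL16 agonist at 10 nM final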
EBI2 antag = EBI2 receptor antagonists, beta-arrestin recruitment, primary screen, cell-based, luminescence, 7a,25-OHC stimulation, uHTS; G-protein coupled receptor 183 (Homo sapiens), P32249; 7a,25-OHC stimulated; inhibition, % at 5 µM; 360,000 compounds, 0.81% hits; in the data active = inhibition above about 38%;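 note: enzyme fragment complementation signal reports receptor beta-arrestin coupling in cells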
APJ antag conf = APJ antagonists blocking beta-arrestin recruitment, confirmation, cell-based, luminescence, single concentration, uHTS hits; shares compounds with APJ antag; antagonist mode; inhibition, % at 20 µM; 950 compounds, 66% hits; AID 2766, 2010; in the data active = inhibition above about 50%
Of the large screens only hits and unclear results are named; the others gave an inactive call (follow-up assays come after a bar, where shown).

CC(=O)Nc1ccc(CN2C(=O)C(C)(C)ON=C2c2ccc(C(F)(F)F)cc2)cc1	none (no result: APJ ag, APJ antag, CCR6 antagonist)
COC(=O)CCCC[C@@H]1O[C@H](CCc2ccccc2)Cc2[nH]c(=S)[nH]c(=O)c21	none (no result: APJ ag, APJ antag, CCR6 antagonist)
CCCCCC1CCC(c2n[nH]c(=S)n2C)CC1 (configuration not stated)	APJ antag 41 | APJ antag conf 78
COc1ccc(CC(=O)N2CCN(S(=O)(=O)c3ccc(Cl)s3)CC2)cc1	none
COc1cccc(N2CC(C)Cn3c2nc2c3c(=O)n(CCN3CCOCC3)c(=O)n2C)c1 (configuration not stated)	APJ antag 42 | APJ antag conf 62
CC(/C=N/n1c(C2CCCCC2)n[nH]c1=S)=C\c1ccccc1	APJ antag 46.7 | APJ antag conf 78.4
CCOC(=O)N1CCN(C(=O)COc2ccc(S(=O)(=O)NC(C)C)cc2)CC1	none
CC(C)(C)C1CC=C2C(C#N)=C(N)C(C#N)(C#N)C(c3cccs3)C2C1 (configuration not stated)	none (no result: CCR6 antagonist, CXCR6 block, EBI2 antag)
O=C/C(=C\Nc1ccc(S(=O)(=O)CCO)cc1)c1nc2cc(Cl)ccc2o1	APJ antag 105 | APJ antag conf inactive
O=[N+]([O-])c1cccc(N=Cc2sc3ccccc3c2O)c1	none (no result: CCR6 antagonist, CXCR6 block, EBI2 antag)
CC(C)(C)N(Cc1ccccc1)C(=O)c1cc2ccccc2o1	APJ antag 45 | APJ antag conf inactive
C=CCN(CC=C)S(=O)(=O)c1ccc(NC(=S)NC(=O)/C=C/c2ccc(C)cc2)cc1	none
O=C(c1ccccc1)c1cccn1CC(=O)N1CCc2ccccc2C1	APJ antag 50, CCR6 antagonist 51, CXCR6 block 48 | APJ antag conf 94
CCCC[C@@H]1CC2=C(C(=O)OC(C)(C)O2)[C@@H](c2ccc(Cl)cc2)O1	none (no result: APJ ag, APJ antag, CCR6 antagonist)
O=C1CC2(CCCC2)C(=O)N1CN1CCN(S(=O)(=O)c2cc(F)ccc2F)CC1	none (no result: APJ ag, APJ antag, CCR6 antagonist)
CCN(C(=O)COC(=O)c1cccnc1SC)C1CCS(=O)(=O)C1 (configuration not stated)	APJ antag 45 | APJ antag conf inactive
Clc1ccc(NCc2nnc3n2CCCCC3)cc1	APJ antag 58 | APJ antag conf inactive
CCOC(=O)c1c(NC(N)=O)sc(C)c1C	none
COc1cc(/C=C(\C#N)C(=O)c2c[nH]c3ccccc23)cc(OC)c1O	APJ antag 40.4, CCR6 antagonist 57.5, CXCR6 block 45.7 | APJ antag conf 79.2
O=C(NN=Cc1ccc2c(c1)CCN2)c1cccs1	none (no result: APJ ag, APJ antag, CCR6 antagonist)
Oc1ccc(-c2nnc(Nc3cccc(O)c3)c3ccccc23)cc1	APJ antag 67 | APJ antag conf inactive
CC1(C(=O)NS(=O)(=O)C2CC2)CCN(C(=O)c2cccc(Cl)c2)C1 (configuration not stated)	none (no result: APJ ag, APJ antag, CCR6 antagonist)
FC(F)(F)c1cccc(Sc2nc(-c3ccccc3)nnc2C(F)(F)F)c1	APJ antag 43, CXCR6 block 46 | APJ antag conf 91
Cc1cccc(OCc2nnc(SCC(=O)N3c4ccccc4Sc4ccc(Cl)cc43)o2)c1	none
Cc1ccc(Cc2c(-c3ccc(F)cc3)nc3c(C)cc(Br)cn23)cc1	none (no result: APJ ag, APJ antag, CCR6 antagonist)
COC(=O)c1ccc2c(c1)C(C)(C)C(/C=C/c1ccc(O)cc1)=[N+]2C	APJ antag 70, CCR6 antagonist 91, CXCR6 block 74 | APJ antag conf 129
COc1ccc(S(=O)(=O)NNc2nc(C)cc(C)n2)cc1[N+](=O)[O-]	APJ antag 61.6 | APJ antag conf 114.2
Cn1c(=Nc2ccc(N3CCOCC3)cc2)ccc2ccccc21	none
COc1ccc(NC(=O)c2sc(SC)nc2N)cc1	none
C#CCN(C[C@@H]1[C@@H](OC(=O)NCCCCCC)[C@@H](OC(=O)NCCCCCC)Cn2c(=O)ccc(=O)n21)S(=O)(=O)c1ccc(C)cc1	none (no result: APJ ag, APJ antag, CCR6 antagonist)
COc1ccc(C(=O)NC(=S)Nc2cccc(Cl)c2N2CCOCC2)cc1[N+](=O)[O-]	APJ antag 81, EBI2 antag 42 | APJ antag conf 55
O=[N+]([O-])c1ccc(/C=N/Nc2ccc3ccccc3c2)o1	APJ antag 67, CCR6 antagonist 63, CXCR6 block 42 | APJ antag conf 81
O=C(CCC(=O)OCC(=O)c1cccc([N+](=O)[O-])c1)Nc1cccc(Cl)c1Cl	APJ antag 40.7, CCR6 antagonist 61.7 | APJ antag conf 80.7
CN(C)CCCNC(=O)c1ccc(-c2nc(-c3ccc(Cl)cc3)cs2)cc1	APJ antag 51.6, CCR6 antagonist 82.4 | APJ antag conf 94.4
CNS(=O)(=O)c1ccc(CNC[C@H]2O[C@@H](n3cc(C)c(=O)[nH]c3=O)C[C@@H]2O)cc1	none (no result: APJ ag, APJ antag, CCR6 antagonist)
Cc1ccc(SSc2cc(C)ccc2N)c(N)c1	APJ antag 45 | APJ antag conf 127
CN(C)C(=O)c1cccc(-c2cnc3c(NC=O)cc(-c4ccc(N(C)C)cc4)cn23)c1	none (no result: APJ ag, APJ antag, CCR6 antagonist)
c1ccc(N2CCN(c3ccccc3)C2c2cccnc2)cc1	none
COc1cccc(-c2cccc(-c3nc(C(=O)NCc4ccc(Oc5ccccc5)cc4)cc4c3[C@H](CCO)N(S(=O)C(C)(C)C)C4)c2)c1 (some centres not stated)	none (no result: APJ ag, APJ antag, CCR6 antagonist)
CC(C)(C)C(=O)NC(=S)NNC(=O)c1ccc(-c2ccccc2)cc1	APJ antag 66, CCR6 antagonist 102, CXCR6 block 84 | APJ antag conf 112
CC(C)(C)c1cc(Cl)c(O)c(NC(=S)NC(=O)c2cccnc2)c1	APJ antag 67, CCR6 antagonist 52, CXCR6 block 40 | APJ antag conf 78
O=[N+]([O-])c1cccc(/C=N/Nc2nc(NCc3ccccc3)nc(N3CCOCC3)n2)c1O	APJ antag 76, CCR6 antagonist 107, CXCR6 block 95, EBI2 antag 76 | APJ antag conf 124
COc1ccc(NC2(c3ccc(Cl)cc3)C(=O)c3ccccc3C2=O)cc1	APJ antag 62, CCR6 antagonist 74 | APJ antag conf 73
Cc1cccc2cc3c(N)c(C(=O)N4CCOCC4)sc3nc12	APJ antag 51 | APJ antag conf inactive
Cc1cccc(/C(N)=N/OC(=O)Cc2cccc3ccccc23)c1	none
COc1cc(C(=O)N/N=C(\c2ccccc2)c2ccccn2)cc(OC)c1OC	APJ antag 43, CCR6 antagonist 90, CXCR6 block 63 | APJ antag conf 73
Cc1ccc(C(=O)COC(=O)c2cnccn2)cc1[N+](=O)[O-]	APJ antag 45.6 | APJ antag conf 65.1
COc1ccc(NC(=O)C(Cl)=C(Cl)Cl)cn1	none
N#Cc1nc(COc2ccc(F)cc2)oc1N1CCN(Cc2ccccc2)CC1	none
CC(C)(C)c1cc(Br)c(O)c(N=Nc2ccc(S(=O)(=O)N3CCOCC3)cc2)c1	APJ antag 43.5, CCR6 antagonist 52.1 | APJ antag conf inactive
CNC[C@@H]1OCc2ccccc2-c2c(n(C)c3ccccc23)C(=O)N([C@H](C)CO)C[C@H]1C	none (no result: APJ ag, APJ antag, CCR6 antagonist)
